Results taken from ChEMBL document CHEMBL2146464, “Structure-activity relationship study of nitrosopyrimidines acting as antifungal agents” (Bioorg Med Chem, 2012).
Active and inactive are the calls of the source.

Key:
Type in all cases: functional, organism-based
[1] = system: Candida tropicalis; experiment: Antifungal activity against Candida tropicalis at 0.98 to 250 ug/mL after 48 hrs by NCCLS broth microdilution method
Procedure, shortened: (§1)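 Yeast MIC by NCCLS M27-A3 broth microdilution in RPMI-1640 buffered to pH 7.0 with MOPS. Twofold dilutions of 250–0.98 µg/mL, final DMSO ≤1%. Inoculum 1–5 × 10³ CFU/mL. Incubated at 30 °C in a moist dark chamber. Read visually at 48 h. MIC100 is the lowest concentration with no visible growth versus drug-free control.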

[2] = system: Trichophyton rubrum; experiment: Antifungal activity against Trichophyton rubrum CCC 110 at 0.98 to 250 ug/mL by NCCLS broth microdilution method
Procedure, shortened: (§2)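 MIC by broth microdilution per NCCLS M27-A3/M38-A2 in RPMI-1640 buffered to pH 7.0 with MOPS. Twofold dilutions from 250–0.98 µg/mL, final DMSO ≤1%. Inoculum 1–5 × 10³ CFU/mL. Incubated in a moist dark chamber, 30 °C for Aspergillus and 28–30 °C for dermatophytes. Read visually when control growth allowed. Endpoint is the lowest concentration giving total inhibition of visible growth (MIC100).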

[3] = system: Cryptococcus neoformans; experiment: Antifungal activity against Cryptococcus neoformans ATCC 32264 at 0.98 to 250 ug/mL after 48 hrs by NCCLS broth microdilution method; procedure, shortened: as §1
[4] = system: Aspergillus niger; experiment: Antifungal activity against Aspergillus niger ATCC 9029 at 0.98 to 250 ug/mL by NCCLS broth microdilution method; procedure, shortened: as §2
[5] = system: Aspergillus flavus; experiment: Antifungal activity against Aspergillus flavus ATCC 9170 at 0.98 to 250 ug/mL by NCCLS broth microdilution method; procedure, shortened: as §2
[6] = system: Aspergillus fumigatus; experiment: Antifungal activity against Aspergillus fumigatus ATCC 26934 at 0.98 to 250 ug/mL by NCCLS broth microdilution method; procedure, shortened: as §2
[7] = system: Candida albicans; experiment: Antifungal activity against Candida albicans ATCC 10231 at 0.98 to 250 ug/mL after 48 hrs by NCCLS broth microdilution method; procedure, shortened: as §1
[8] = system: Trichophyton mentagrophytes; experiment: Antifungal activity against Trichophyton mentagrophytes ATCC 9972 at 0.98 to 250 ug/mL by NCCLS broth microdilution method; procedure, shortened: as §2
[9] = system: Nannizzia gypsea; experiment: Antifungal activity against Microsporum gypseum CCC 115 at 0.98 to 250 ug/mL by NCCLS broth microdilution method; procedure, shortened: as §2

Measured: Activity

Nc1nc(OCC2CCCCC2)c(N=O)c(OCC2CCCCC2)n1
inactive: all assays above

COc1nc(N)nc(OC)c1N=O
inactive: all assays above

COc1nc(NCCOC(C)=O)nc(Nc2cccc(Cl)c2)c1N=O
inactive: all assays above

COc1nc(N)nc2c1NC(=O)[C@H](Cc1ccccc1)N2
inactive: all assays above

COc1nc(N)c(N=O)c(=O)n1Cc1ccccc1
inactive: all assays above

Nc1nc(NC2CCCCC2)c(N=O)c(N2CCCCCCCC2)n1
inactive: all assays above

CC(C)Nc1nc(N)nc(NCc2ccccc2)c1N=O
inactive: all assays above

COc1nc(N)nc2c1nnn2C12CC3CC(CC(C3)C1)C2
inactive: all assays above

COc1nc(NCCOC(C)=O)nc(Nc2ccccc2)c1N=O
inactive: all assays above

CC(C)Nc1nc(N)nc(Nc2cccc(Cl)c2)c1N=O
inactive: all assays above

CCC(C)C(Nc1nc(N)[nH]c(=O)c1N=O)C(=O)O (stereo unspecified)
inactive: all assays above

COc1nc(N)nc2c1NC(=O)CCN2
inactive: all assays above

COc1nc(N)c(N=O)c(N2CCCC2)n1
inactive: all assays above

CCCCNc1nc(N)nc(Nc2ccccc2)c1N=O
inactive: all assays above

CCOC(=O)[C@H](C)Nc1nc(N)nc(OCC2CCCCC2)c1N=O
inactive: all assays above

CCOC(=O)CCNc1nc(N)nc(Nc2ccccc2)c1N=O
inactive: all assays above

Nc1nc(NC(CO)C(=O)O)c(N=O)c(=O)[nH]1 (stereo unspecified)
inactive: all assays above

Nc1nc(NC23CC4CC(CC(C4)C2)C3)c(N=O)c(=O)[nH]1
inactive: all assays above

COc1nc(N)nc(NC23CC4CC(CC(C4)C2)C3)c1N=O
inactive: all assays above
